{"data": "Measured values collected from several papers", "TAOK1": "Serine/threonine-protein kinase TAO1 (TAOK1, Homo sapiens, UniProt Q7L7X3)", "note": "Protocols differ between the studies behind these lines."}
{"Structure (SMILES)": "CCN1/C(=C/C(C)=O)Sc2ccc(F)cc21", "target": "Type-1 angiotensin II receptor (AGTR1, Homo sapiens, UniProt P30556)", "assay": "ligand displacement, radioligand", "conditions": "10 µM", "quantity": "inhibition", "value": "0%"}
{"Structure (SMILES)": "CCCCC(=O)Nc1ccc(-c2ccc3ncn(CCC)c(=O)c3c2)cn1", "target": "Proto-oncogene tyrosine-protein kinase ROS (ROS1, Homo sapiens, UniProt P08922)", "assay": "binding, competition with immobilised ligand", "conditions": "0.5 µM", "quantity": "remaining binding", "value": "89%"}
{"Structure (SMILES)": "Cc1cc(O)c(-c2ccc([C@@H](C)CN(C)C)cc2)c2c1[nH]c(=O)c1sccc12", "target": "Wee1-like protein kinase (WEE1, Homo sapiens, UniProt P30291)", "assay": "enzyme activity, inhibitor", "conditions": "0.1 µM", "quantity": "inhibition", "value": "7.11%"}
{"Structure (SMILES)": "Cc1cc2c(C(N)=O)c(N)n(-c3c(C)ccc(O)c3C)c2nc1C", "target": "Serine/threonine-protein kinase B-raf (BRAF, Homo sapiens, UniProt P15056)", "assay": "enzyme activity, inhibitor, ADP detection", "conditions": "0.3704 µM", "quantity": "inhibition", "value": "84%"}
{"Structure (SMILES)": "C#Cc1cc(-c2cc(Nc3nc(N[C@@H](C)c4ccc(F)cn4)ncc3Cl)n[nH]2)ccc1C=O", "target": "Ribosomal protein S6 kinase alpha-2 (RPS6KA2, Homo sapiens, UniProt Q15349)", "assay": "enzyme activity, inhibitor", "conditions": "0.2 µM", "quantity": "inhibition", "value": "39%"}
{"Structure (SMILES)": "C1=C/COCc2cc(ccc2OCCN2CCCC2)Nc2nccc(n2)-c2cccc(c2)COC/1", "target": "Protein kinase C delta type (PRKCD, Homo sapiens, UniProt Q05655)", "assay": "binding", "conditions": "0.1 µM", "quantity": "remaining binding", "value": "100%"}
{"Structure (SMILES)": "CCCC[C@H](NC(C)=O)C(=O)N[C@@H](C)C(=O)N[C@@H](Cc1c[nH]cn1)C(=O)N[C@@H](Cc1ccccc1)C(=O)N[C@@H](CCCNC(=N)N)C(=O)N[C@H](Cc1c[nH]c2ccccc12)C(=O)N[C@@H](CC(=O)O)C(=O)N[C@@H](CCCNC(=N)N)C(=O)N[C@@H](Cc1ccccc1)C(=O)N[C@@H](C(=O)N1CCC[C@@H]1C(N)=O)C(C)C", "target": "Melanocyte-stimulating hormone receptor (MC1R, Homo sapiens, UniProt Q01726)", "assay": "cAMP, agonist", "quantity": "Emax", "value": "100%"}
{"Structure (SMILES)": "CNS(=O)(=O)c1ccc(Nc2ncc(C(F)(F)F)c(N3CCC[C@](C)(O)C3)n2)c(C)c1", "target": "TAOK1", "assay": "binding, competition with immobilised ligand", "conditions": "1 µM", "quantity": "remaining binding", "value": "5.3%"}
{"Structure (SMILES)": "COc1ccc2oc(-c3ccc4nc(N)oc4c3)c/c(=N\\c3ccccc3NC(=O)CCN)c2c1", "target": "Epidermal growth factor receptor (EGFR, Homo sapiens, UniProt P00533, L858R/T790M)", "assay": "cell-free assay", "conditions": "1 µM", "quantity": "remaining signal", "value": "106%"}
{"Structure (SMILES)": "NC/C(=C\\F)COc1cccc(Cn2c(=S)[nH]c(=O)c3[nH]cnc32)c1", "target": "Adenosine receptor A3 (ADORA3, Homo sapiens, UniProt P0DMS8)", "assay": "ligand displacement, radioligand", "conditions": "10 µM", "quantity": "inhibition", "value": "< 50%"}
{"Structure (SMILES)": "C[C@]1(O)CCCN(c2nc(Nc3ccc(S(=O)(=O)N[C@H]4CC[C@H](CN5CCN(c6ccc(C7CCC(=O)NC7=O)cc6F)CC5)CC4)cc3F)ncc2C(F)(F)F)C1 (stereo partly shown)", "target": "TAOK1", "assay": "binding, competition with immobilised ligand", "conditions": "1 µM", "quantity": "remaining binding", "value": "63%"}
{"Structure (SMILES)": "N#Cc1ccc(NC(=O)Nc2ccccc2)cc1", "target": "SRSF protein kinase 3 (SRPK3, Homo sapiens, UniProt Q9UPE1)", "assay": "cell-free assay, competition with immobilised ligand", "conditions": "25 µM", "quantity": "remaining binding", "value": "9.7%"}
{"Structure (SMILES)": "CC(=O)N[C@H](CCCNC(=N)N)C(=O)N[C@H]1CSSC[C@@H](C(N)=O)NC(=O)[C@H](Cc2c[nH]c3ccccc23)NC(=O)[C@H](CCCNC(=N)N)NC(=O)[C@@H](Cc2ccccc2)NC(=O)[C@H](Cc2c[nH]cn2)NC(=O)[C@H](CCC(=O)O)NC1=O", "target": "Melanocortin receptor 3 (MC3R, Homo sapiens, UniProt P41968)", "assay": "cAMP, agonist", "system": "CHO-K1", "quantity": "Emax", "value": "91%"}
